Measured values published in publication PMC8434889 (Bioorganic Chemistry, 2021).

What was measured:
Splenocytes cytotoxicity = assay type: cell-based; conditions: female, BALB/c, mouse, murine splenocytes
In short: (§1)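 MTT assay after 48 h culture in triplicate with or without test compound. Cells: 8 × 10^5 BALB/c splenocytes or 1 × 10^5 RAW264.7 cells. MTT reagent (5 mg/mL) added 4 h before end of culture; formazan dissolved in DMSO; absorbance at 570 nm. CC50 from log(inhibitor)–normalized response nonlinear fit.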

[1] = test system: Con A-induced T cell proliferation of murine splenocytes; assay: Con A-induced T-cell proliferation; assay type: cell-based, mouse; conditions: 48 h; for IC50: Mus musculus, T-cell, read-out: Con A-induced T-cell proliferation IC50
In short: (§2)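 Splenocytes from 6–8-week-old female BALB/c mice, with erythrocytes lysed in NH4Cl/Tris buffer (pH 7.2), in RPMI 1640 with 10% FBS and penicillin/streptomycin. Cells at 5 × 10^5 in triplicate for 48 h with or without test compound (DMSO stock diluted in medium). Stimulation: ConA 1 μg/mL for T cells or LPS 10 μg/mL for B cells. [3H]thymidine 0.5 μCi/well pulse for 8 h, filter harvest, scintillation counting. IC50 from log(inhibitor)–normalized response nonlinear fit.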

[2] = test system: LPS-induced B cell proliferation of murine splenocytes; assay: LPS-induced B-cell proliferation; assay type: cell-based, mouse; conditions: 48 h; for IC50: Mus musculus, B-cell, read-out: LPS-induced B-cell proliferation IC50
In short: as §2

IFN-γ = assay: Con A-induced cytokine production in splenocytes, IFN-γ; assay type: cell-based; conditions: Mus musculus, Splenocyte, 48 h, read-out: IC50 IFN-γ
IL-17 = assay: Con A-induced cytokine production in splenocytes, IL-17; assay type: cell-based; conditions: Mus musculus, Splenocyte, 48 h, read-out: IC50 IL-17
IL-6 [3] = assay: Con A-induced cytokine production in splenocytes, IL-6; assay type: cell-based; conditions: Mus musculus, Splenocyte, 48 h, read-out: IC50 IL-6
IL-6 [4] = assay: LPS-induced cytokine production in splenocytes, IL-6; assay type: cell-based; conditions: Mus musculus, Splenocyte, 48 h, read-out: IC50 IL-6
IL-1β [5] = assay: LPS-induced cytokine production in splenocytes, IL-1β; assay type: cell-based; conditions: Mus musculus, Splenocyte, 48 h, read-out: IC50 IL-1β
[6] = Cytotoxicity in RAW264.7 cell; assay type: cell-based; conditions: mouse, RAW264.7 macrophage cells
In short: as §1

IL-6 [7] = assay: LPS-induced cytokine production in RAW264.7 cell, IL-6; assay type: cell-based; conditions: Mus musculus, RAW264.7, 48 h, read-out: IL-6 IC50
In short: (§3)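 Murine RAW264.7 macrophages grown in DMEM with 10% FBS, 2 mM L-glutamine and penicillin/streptomycin at 37 °C, 5% CO2. Cells at 1 × 10^5 in triplicate with or without test compound, then LPS 10 μg/mL for 48 h. Supernatant IL-1β, IL-6 and TNF-α by ELISA. IC50 from log(inhibitor)–normalized response nonlinear fit.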

IL-1β [8] = assay: LPS-induced cytokine production in RAW264.7 cell, IL-1β; assay type: cell-based; conditions: Mus musculus, RAW264.7, 48 h, read-out: IL-1β IC50
In short: as §3

TNF-α = assay: LPS-induced cytokine production in RAW264.7 cell, TNF-α; assay type: cell-based; conditions: Mus musculus, RAW264.7, 48 h, read-out: TNF-α IC50
In short: as §3

in vitro = conditions: human
[9] = molecular target: SARS-Cov2 spike glycoprotein (Severe acute respiratory syndrome coronavirus 2, UniProt P0DTC2); assay: cell-based; assay type: cell-based, SARS-CoV-2
Huh7 cell = conditions: read-out: Huh7 cell CC50; MTT, 2 days

Row | Compound | CC50 at 48 h (Splenocytes cytotoxicity) [µM] | IC50 [1] [µM] | IC50 [2] [µM] | IC50 (IFN-γ) [µM] | IC50 (IL-17) [µM] | IC50 (IL-6 [3]) [µM] | IC50 (IL-6 [4]) [µM] | IC50 (IL-1β [5]) [µM] | CC50 at 48 h [6] [µM] | IC50 (IL-6 [7]) [µM] | IC50 (IL-1β [8]) [µM] | IC50 (TNF-α) [µM] | CC50 (in vitro) [µM] | 2019nCoV-S-HIV EC50 [9] | EC50 [9] [µM] | CC50 (Huh7 cell) [µM] | Con A-induced T-cell proliferation IC50 ([1]; murine splenocytes, Con A 1 μg/mL) | LPS-induced B-cell proliferation IC50 ([2]; murine splenocytes, LPS 10 μg/mL)
1 | CCN(CC)CCCC(C)Nc1ccnc2cc(Cl)ccc12 (centres unmarked) [Compound 1, chloroquine, reference compound] | 25.5 ± 2.47 | 15.27 ± 0.13 | 14.6 ± 0.56 | 0.65 ± 0.31 | 0.65 ± 0.28 | 7.2 ± 1.49 | 0.81 ± 0.78 | 0.48 ± 0.34 | 21.9 ± 3.59 | 14.6 ± 1.27 | 2.72 ± 0.75 | 35 ± 18.7 | 26.4 | – | – | – | – | –
2 | CCN(CCO)CCCC(C)Nc1ccnc2cc(Cl)ccc12 (centres unmarked) [Compound 2, hydroxychloroquine, reference compound] | 26.8 ± 2.81 | 18.2 ± 1.45 | 14.2 ± 0.21 | 0.44 ± 0.01 | 0.62 ± 0.23 | 5.78 ± 2.39 | 0.86 ± 0.57 | 1.49 ± 0.32 | 25.3 ± 4.38 | 16.5 ± 0.55 | 3.51 ± 0.15 | 10 ± 2.97 | > 80 | ineffective | > 80 | – | – | –
3 | CCN(CCCC(C)Nc1ccnc2cc(Cl)ccc12)CCNC(=O)C(F)(F)C1CCN(CC(O)C(F)(F)F)CC1 (centres unmarked) [Compound 9, N-(2-((4-((7-Chloroquinolin-4-yl)amino)pentyl)(ethyl)amino)ethyl)-2,2-difluoro-2-(1-(3,3,3-trifluoro-2-hydroxypropyl)piperidin-4-yl)acetamide] | 5.71 ± 1.04 | 2.85 ± 0.49 | 1.07 ± 0.23 | 1.23 ± 0.23 | 1.04 ± 0.2 | 0.16 ± 0.08 | 0.01 ± 0.01 | 0.21 ± 0.08 | 48.64 ± 0.18 | 1.61 ± 0.25 | 0.72 ± 0.17 | 15.9 ± 0.45 | – | – | 32.8 | 16.7 | – | –
4 | CCN(CCCC(C)Nc1ccnc2cc(Cl)ccc12)CCNC1CNC1 (centres unmarked) [Compound 5, N^1-(2-(Azetidin-3-ylamino)ethyl)-N^4-(7-chloroquinolin-4-yl)-N^1-ethylpentane-1,4-diamine] | > 250 | > 250 | > 250 | – | – | – | – | – | – | – | – | – | > 80 | – | > 80 | – | lost activity completely | lost activity completely
5 | CCN(CCCC(C)Nc1ccnc2cc(Cl)ccc12)CCNC(=O)CCOCCOCCOCCOCCOCC(=O)Nc1ccc2c(c1)OC(F)(F)O2 (centres unmarked) [Compound 15, N^18-(2-((4-((7-Chloroquinolin-4-yl)amino)pentyl)(ethyl)amino)ethyl)-N1-(2,2-difluorobenzo[d][1,3]dioxol-5-yl)-3,6,9,12,15-pentaoxaoctadecanediamide] | 6.07 ± 0.4 | 1.32 ± 0.06 | 1.44 ± 0.56 | 1.67 ± 0.44 | 1.76 ± 0.72 | 0.47 ± 0.16 | 1.51 ± 0.53 | 3.34 ± 0.62 | – | 9.63 ± 3.75 | 3.84 ± 1.25 | 10.7 ± 3.99 | 21.7 | marginal potency | 20.4 | – | – | –
6 | CCN(CCCC(C)Nc1ccnc2cc(Cl)ccc12)CCNC12CC(N)(C1)C2 (centres unmarked) [Compound 6, N^1-(2-((4-((7-Chloroquinolin-4-yl)amino)pentyl)(ethyl)amino)ethyl)bicyclo[1.1.1]pentane-1,3-diamine] | 32.4 ± 6.22 | 16.7 ± 0.34 | 15.2 ± 0.46 | – | – | – | – | – | – | – | – | – | 24.9 | – | 40.5 | – | – | –
7 | CCN(CCCC(C)Nc1ccnc2cc(Cl)ccc12)CCNC(=O)C(F)(F)C1CCN(C(=O)C2OC(OC)C3OC(C)(C)OC23)CC1 (centres unmarked) [Compound 11, N-(2-((4-((7-Chloroquinolin-4-yl)amino)pentyl)(ethyl)amino)ethyl)-2,2-difluoro-2-(1-(6-methoxy-2,2-dimethyltetrahydrofuro[3,4-d][1,3]dioxole-4-carbonyl)piperidin-4-yl)acetamide] | 11.24 ± 0.08 | 2.49 ± 0.11 | 2.99 ± 0.73 | 0.35 ± 0.18 | 0.17 ± 0.06 | 0.45 ± 0.18 | 0.17 ± 0.11 | 0.04 ± 0.03 | 47.71 ± 0.15 | 1.87 ± 0.44 | 1.19 ± 0.41 | 4.41 ± 1.66 | – | – | 25.2 | 16.9 | – | –
8 | CCN(CCCC(C)Nc1ccnc2cc(Cl)ccc12)CCNC(=O)C(F)(F)C1CCNCC1 (centres unmarked) [Compound 8, N-(2-((4-((7-Chloroquinolin-4-yl)amino)pentyl)(ethyl)amino)ethyl)-2,2-difluoro-2-(piperidin-4-yl)acetamide] | 71.6 ± 3.47 | 45.4 ± 1.43 | 28.3 ± 6.13 | – | – | – | – | – | – | – | – | – | 27.3 | – | 31.6 | – | – | –
9 | CCN(CCCC(C)Nc1ccnc2cc(Cl)ccc12)CCNC(=O)C(F)(F)C1CCN(CCOCCOC)CC1 (centres unmarked) [Compound 10, N-(2-((4-((7-Chloroquinolin-4-yl)amino)pentyl)(ethyl)amino)ethyl)-2,2-difluoro-2-(1-(2-(2-methoxyethoxy)ethyl)piperidin-4-yl)acetamide] | 8.1 ± 0.77 | 4.27 ± 0.33 | 1.42 ± 0.15 | 0.61 ± 0.34 | 0.25 ± 0.03 | 2.7 ± 1.16 | 1.48 ± 0.81 | 0.003 ± 0.002 | 125 ± 45.7 | 2.52 ± 0.36 | 1.81 ± 0.83 | 24.4 ± 6.05 | – | – | 5.53 | 5.75 | – | –
